ChEMBL document CHEMBL2177000, “Pharmacokinetic optimization of class-selective histone deacetylase inhibitors and identification of associated candidate predictive biomarkers of hepatocellular carcinoma tumor response” (J Med Chem, 2012)
Values after ≈ are worked out from the molar mass of the structure shown.

Tests used:
[1] = Volume of distribution at steady state in BALB/C mouse at 5 mg/kg, po or 1 mg/kg, iv by LC-MS/MS method; format: ADME, organism-based; conditions: in vivo, read-out: Vdss
Outline: (§1)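 Nude-mouse PK at reduced doses, 1 mg/kg iv bolus (5% DMSO, 40% PEG400, 55% saline) and 5 mg/kg oral gavage (microcrystalline cellulose microsuspension); plasma from serial heparinized blood samples (eight po, nine iv time points) quantified by LC-MS/MS, parameters by noncompartmental methods.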

[2] = Tmax in BALB/C mouse at 5 mg/kg, po or 1 mg/kg, iv by LC-MS/MS method; format: ADME, organism-based; conditions: in vivo; outline: as §1
[3] = AUC in BALB/C mouse at 5 mg/kg, po or 1 mg/kg, iv by LC-MS/MS method; format: ADME, organism-based; conditions: plasma
Outline: (§2)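 BALB/C nude mice (15−20 g) given 5 mg/kg po and 1 mg/kg iv; blood collected at eight (po) or nine (iv) time points into sodium heparin tubes, plasma stored at −20 °C, measured by LC-MS/MS and analysed noncompartmentally.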

[4] = Oral bioavailability in BALB/C mouse at 5 mg/kg by LC-MS/MS method; format: ADME, organism-based; conditions: in vivo; outline: as §2
[5] = Clearance in mouse liver microsomes at 1 uM incubated for 10 mins by LC-MS/MS method; format: ADME, Microsome
Outline: (§3)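 Liver microsomes (human or mouse, 0.5 mg/mL) in 100 mM potassium phosphate pH 7.4 with 1 μM compound, prewarmed 10 min at 37 °C, started with NADPH (10 mM); stopped at 0, 3, 6, 9, 15, 30 min with ice-cold methanol containing tolbutamide internal standard; LC-MS/MS. Hepatic clearance (mL/min/kg) calculated from intrinsic clearance.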

[6] = Cmax in BALB/C mouse at 5 mg/kg, po or 1 mg/kg, iv by LC-MS/MS method; format: ADME, organism-based; conditions: in vivo; outline: as §2
[7] = Clearance in BALB/C mouse at 5 mg/kg, po or 1 mg/kg, iv by LC-MS/MS method; format: ADME, organism-based; conditions: in vivo; outline: as §2
[8] = Clearance in human liver microsomes at 1 uM incubated for 10 mins by LC-MS/MS method; format: ADME, Microsome; outline: as §3
[9] = Half life in BALB/C mouse at 5 mg/kg, po or 1 mg/kg, iv by LC-MS/MS method; format: ADME, organism-based; conditions: in vivo; outline: as §2
[10] = biological target: Histone deacetylase (Homo sapiens) (UniProt Q13547+O15379+Q9UBN7+Q92769+Q9UQL6+Q8WUI4+Q9BY41+Q96DB2+P56524+Q9UKV0+Q969S8); assay: Inhibition of Class 1 histone deacetylase in human HeLa cells assessed as induction in p21 protein expression at 3 uM incubated for 16 hrs by luciferase reporter gene assay relative to HDAC inhibitor entinostat; format: cell-based; set-up: scale not given: the % may be the effect or the level left
[11] = Tmax in BALB/C mouse at 10 mg/kg, po or 2 mg/kg, iv by LC-MS/MS method; format: ADME, organism-based; conditions: BALB/C, in vivo
Outline: (§4)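 Single-dose PK: iv bolus 2 mg/kg in 5% DMSO/40% PEG400/55% saline and/or oral gavage 10 mg/kg as 0.445% microcrystalline cellulose microsuspension; BALB/C nude mice (15−20 g, N = 16 per arm) or male Sprague−Dawley rats (250 ± 20 g, N = 3). Blood at eight (po) or nine (iv) time points into sodium heparin, plasma by LC-MS/MS, noncompartmental analysis.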

[12] = Cmax in BALB/C mouse at 10 mg/kg, po or 2 mg/kg, iv by LC-MS/MS method; format: ADME, organism-based; conditions: BALB/C, in vivo
Outline: (§5)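 Female-unspecified BALB/C nude mice (15−20 g, N = 16 per arm); iv bolus 2 mg/kg in 5% DMSO/40% PEG400/55% saline and/or oral gavage 10 mg/kg as 0.445% microcrystalline cellulose microsuspension. Blood sampled at nine (iv) or eight (po) time points into sodium heparin tubes; plasma by LC-MS/MS; noncompartmental analysis.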

[13] = Oral bioavailability in BALB/C mouse at 10 mg/kg by LC-MS/MS method; format: ADME, organism-based; conditions: BALB/C, in vivo
Outline: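 Bioavailability from single-dose iv (2 mg/kg, 5% DMSO/40% PEG400/55% saline) and oral gavage (10 mg/kg, 0.445% microcrystalline cellulose microsuspension) studies in BALB/C nude mice (N = 16 per arm); plasma at eight (po) or nine (iv) time points, LC-MS/MS, noncompartmental analysis.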

[14] = AUC in BALB/C mouse at 10 mg/kg, po or 2 mg/kg, iv by LC-MS/MS method; format: ADME, organism-based, Plasma; conditions: BALB/C, plasma; outline: as §5
[15] = Half life in BALB/C mouse at 10 mg/kg, po or 2 mg/kg, iv by LC-MS/MS method; format: ADME, organism-based; conditions: BALB/C, in vivo; outline: as §5
[16] = Clearance in BALB/C mouse at 10 mg/kg, po or 2 mg/kg, iv by LC-MS/MS method; format: ADME, organism-based; conditions: in vivo; outline: as §5
[17] = Volume of distribution at steady state in BALB/C mouse at 10 mg/kg, po or 2 mg/kg, iv by LC-MS/MS method; format: ADME, organism-based; set-up: unit not given here; conditions: in vivo, read-out: Vdss; outline: as §4
[18] = Solubility in 50 mM phosphate buffer at pH 6.5 by HPLC method; format: physicochemical
Outline: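 10 mM DMSO stock dried, residue redissolved in 50 mM phosphate buffer pH 6.5, stirred 1 h and shaken 2 h, left overnight, filtered and analysed by HPLC against calibration standards of 50−500 μM diluted from the DMSO stock.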

| SMILES | Vd [1] [L] | Tmax [2] [h] | AUC [3] [ng·h/mL] | bioavailability [4] [%] | CLhep predicted at 1 µM [5] [mL/min/kg] | Cmax [6] [ng/mL] | clearance [7] [mL/min/kg] | CLhep predicted at 1 µM [8] [mL/min/kg] | half-life [9] [h] | Activity [10] [%] | Tmax [11] [h] | Cmax [12] [ng/mL] | bioavailability [13] [%] | AUC [14] [ng·h/mL] | half-life [15] [h] | clearance [16] [mL/min/kg] | Vd [17] | solubility [18] [µg/mL] |
| --- | --- | --- | --- | --- | --- | --- | --- | --- | --- | --- | --- | --- | --- | --- | --- | --- | --- | --- |
| CC(C)(C)N1C[C@H](C(=O)Nc2ccc(Cl)cc2)[C@@H](c2ccc(/C=C/C(=O)Nc3ccccc3N)cc2)C1 (racemic) | – | – | – | – | 20 | – | – | 8 | – | 160 | 2 | 113 | 59 | 813 | 6.8 | 60 | 31 | – |
| Nc1ccccc1NC(=O)/C=C/c1ccc([C@H]2CN(C3CCOCC3)C[C@@H]2C(=O)Nc2ccc(Cl)cc2)cc1 (racemic) | – | – | – | – | 44 | – | – | 12 | – | 220 | 0.17 | 315 | 23 | 1000 | 4.9 | 39 | 5.6 | – |
| Nc1ccccc1NC(=O)/C=C/c1ccc(C(NCCN2CCOCC2)C(=O)Nc2ccc(C(F)(F)F)cc2)cc1 (racemic) | – | – | – | – | 78 | – | – | – | – | 100 | – | – | 11 | – | – | 122 | – | 32 (≈ 56.4 µM) |
| Nc1ccccc1NC(=O)/C=C/c1ccc(C(C(=O)Nc2ccc(Br)cc2)N2CC[C@H](O)C2)cc1 (stereo not given in full) | – | – | – | – | 52 | – | – | – | – | 150 | – | – | 13 | – | – | 8 | – | 5 (≈ 9.34 µM) |

The remaining lines, values ahead:

| Vd [1] [L] | Tmax [2] [h] | AUC [3] [ng·h/mL] | bioavailability [4] [%] | CLhep predicted at 1 µM [5] [mL/min/kg] | Cmax [6] [ng/mL] | clearance [7] [mL/min/kg] | CLhep predicted at 1 µM [8] [mL/min/kg] | half-life [9] [h] | Activity [10] [%] | Tmax [11] [h] | Cmax [12] [ng/mL] | bioavailability [13] [%] | AUC [14] [ng·h/mL] | half-life [15] [h] | clearance [16] [mL/min/kg] | Vd [17] | solubility [18] [µg/mL] | SMILES |
| --- | --- | --- | --- | --- | --- | --- | --- | --- | --- | --- | --- | --- | --- | --- | --- | --- | --- | --- |
| 4 | 0.17 | 204 | 19 | 36 | 60 | 79 | 6 | 4.6 | 100 | – | – | – | – | – | – | – | – | CN1C[C@H](C(=O)Nc2ccc(Cl)cc2)[C@@H](c2ccc(/C=C/C(=O)Nc3ccccc3N)cn2)C1 (racemic) |
| – | – | – | – | 40 | – | – | 12 | – | 260 | 2 | 337 | 12 | 743 | 1.1 | 27 | 6.6 | – | CC(C)(CO)N1C[C@H](C(=O)Nc2ccc(Cl)cc2)[C@@H](c2ccc(/C=C/C(=O)Nc3ccccc3N)cc2)C1 (racemic) |
| – | – | – | – | 34 | – | – | – | – | 216 | – | – | 21 | – | – | 67 | – | 610 (≈ 1110 µM) | CN(C)[C@H]1CCN(C(C(=O)Nc2ccc(C(F)(F)F)cc2)c2ccc(/C=C/C(=O)Nc3ccccc3N)cc2)C1 (stereo not given in full) |
